In the library only some 2.7% were active in any assay of this set; here they are far more common.
DENV2 CPE rescue: protects cells from dengue virus 2 cytopathic effect | DENV2-infected cells, cytopathic effect rescue, plate reader | CPE inhibition, % at 9.99 µM | hit rate 1.7% among 350,000 | AID 651640; in the data active = CPE inhibition above about 20%, passing the limit was not always enough; inconclusive = no clear call, values can overlap the other calls; tested in BHK-21 cells;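 also: 0% = median of neutral control wells and 100% = median of positive control wells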
SIRT5 inh: inhibitors of human sirtuin-5 desuccinylase. Q9NXA8. Purified SirT5, succinyl-peptide AMC, trypsin-coupled fluorescence. inhibition, % at 15 µM. hit rate 1.1% among 330,000; in the data active = inhibition above about 15%; inconclusive = no clear call, values can overlap the other calls
AF4-AF9 inh: inhibitors of human MLL-AF4/AF9 interaction; P42568; AlphaScreen, biotin-AF4 peptide binding to FLAG-AF9; inhibition, % at 10 µM; hit rate 0.47% among 350,000;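 active = every replicate reaching a set inhibition limit, whatever the replicate mean, cut at about 25% in these data; inconclusive = mean inhibition reaches that limit but some replicates miss it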;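 also: 0% = plate neutral control median and 100% = total signal loss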
Target sequence (P42568 whole entry, looked up): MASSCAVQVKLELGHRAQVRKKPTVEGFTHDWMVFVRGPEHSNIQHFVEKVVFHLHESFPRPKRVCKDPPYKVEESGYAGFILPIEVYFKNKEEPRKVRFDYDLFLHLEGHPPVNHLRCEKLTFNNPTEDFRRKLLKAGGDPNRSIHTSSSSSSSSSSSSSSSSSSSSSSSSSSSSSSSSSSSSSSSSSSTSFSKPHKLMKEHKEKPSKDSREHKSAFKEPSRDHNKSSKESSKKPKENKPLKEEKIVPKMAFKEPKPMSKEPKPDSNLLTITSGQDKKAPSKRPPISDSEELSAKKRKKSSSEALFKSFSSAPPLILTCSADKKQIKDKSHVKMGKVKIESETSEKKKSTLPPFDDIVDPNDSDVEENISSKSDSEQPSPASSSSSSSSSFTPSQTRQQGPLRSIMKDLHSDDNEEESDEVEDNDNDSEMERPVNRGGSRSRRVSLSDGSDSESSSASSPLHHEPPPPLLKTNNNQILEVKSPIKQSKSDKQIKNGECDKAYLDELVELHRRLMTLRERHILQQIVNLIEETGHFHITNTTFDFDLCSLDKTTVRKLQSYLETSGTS
S100A4 MyoIIA: blocks human S100A4 binding to myosin IIA peptide; inhibition, % at 10.7 µM; S100A4/TAMRA-MyoIIA peptide fluorescence polarization; hit rate 0.14% among 360,000;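 active = mean inhibition of at least 70% across replicates, with every replicate also reaching that level; inconclusive = mean inhibition reaches 70% but some replicates fall short; inactive = mean inhibition below 70%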
Target sequence (P26447 whole entry, looked up): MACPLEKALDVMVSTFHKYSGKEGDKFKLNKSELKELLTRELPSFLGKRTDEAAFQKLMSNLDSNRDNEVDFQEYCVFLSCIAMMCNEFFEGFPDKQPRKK
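Test system: S100A4 monomer protein; Medium: HEPES pH 7.2 with CaCl2, KCl, NaCl, DTT, Triton; Probe or stimulus: TAMRA-labelled myosin IIA heavy-chain peptide probe, 5 nM; Doses: one dose per compound; Times: polarization read 5 min after assay mix addition, stable 5–60 min; Benchmarks: neutral control DMSO, positive control TFP.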
CaV13 FRET inh: Primary screen for inhibitors of IQ motif and Ca2+-dependent inactivation inhibitor domain binding in CACNA1D, Förster resonance energy transfer in living cells, …. HEK cells, CFP/YFP FRET ICDI-IQ, plate reader, 10 min; percent FRET-ratio fall versus neutral wells. inhibition, % at 12.3 µM. hit rate 0.098% among 340,000;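 active = mean replicate inhibition of at least 30% and at least 1% of replicates passing that level; inconclusive = only one of the two criteria is met; inactive = neither criterion is met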;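 also: 0% = median of the neutral control wells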
* marks the source's active call; other numbers are inactive results; ? = inconclusive; . = no result given.

SMILES | DENV2 CPE rescue | SIRT5 inh | AF4-AF9 inh | S100A4 MyoIIA | CaV13 FRET inh
C[C@@H]1COc2cccc(N3CCCC3)c2S(=O)(=O)N1 | 1 | 4 | -1 | 1 | -4
COCC(=O)N1[C@H](CO)[C@H](c2ccc(-c3ccccc3)cc2)C12CN(C(C)=O)C2 | -5 | -1 | 0 | -4 | .
CC(C)OC(=O)c1cccc(C(=O)O)n1 | . | 19* | . | 6 | -4
CCN1CCN(C(=O)C(C)Nc2ccc(OC)cc2OC)CC1 (configuration not stated) | . | 15* | 26* | -11 | -10
COc1cccc(C#Cc2ccc3c(c2)[C@@H]2[C@@H](CCN2C(=O)c2ccccc2F)[C@H](CO)N3)c1 | 1 | 1 | 5 | -12 | .
COCC(=O)Nc1ccc2c(c1)[C@H]1C[C@H](CC(=O)NCc3ccc4c(c3)OCO4)O[C@@H](CO)[C@H]1O2 | 9 | -2 | 1 | 28 | .
Cc1noc(C)c1S(=O)(=O)Nc1ccc2c(c1)C(=O)N([C@@H](C)CO)C[C@H](C)[C@@H](CN(C)C(=O)Nc1ccccc1)O2 | 21* | 5 | -4 | 5 | .
O=C(C[C@@H]1C=C[C@H](NS(=O)(=O)c2ccc(F)cc2)[C@H](CO)O1)N1CCN(c2ccccc2)CC1 | 4 | -1 | -3 | -13 | .
COc1ccc(CSc2nc(C)cc(C)c2C#N)cc1 | -5 | -3 | 25* | 0 | -15
O=C(NCC[C@H]1CC[C@H](NC(=O)C2CCCCC2)[C@H](CO)O1)c1cnccn1 | -1 | 0 | 0 | 17 | .
CC(C)(C)C(=O)CSc1ncnc2c1cnn2Cc1ccccc1 | -2 | 15* | 0 | 2 | -7
COc1cccc(CNC(=O)C[C@H]2CC[C@@H]3[C@@H](COc4ccc(NC(=O)c5cccs5)cc4C(=O)N3C)O2)c1 | ? | 25* | -1 | -1 | .
O=C(C[C@@H]1CC[C@@H]2[C@H](COC[C@@H](O)CN2C(=O)c2cccnc2)O1)NCc1ccc(-c2ccccc2)cc1 | -6 | 3 | -1 | -67 | .
CS(=O)(=O)N1C[C@H](O)COC[C@H]2O[C@@H](CC(=O)NCc3ccc(-c4ccccc4)cc3)CC[C@@H]21 | 79* | -3 | 20 | -4 | .
COc1ccc2c3c(n(C)c2c1)[C@@H](CO)N(C(=O)C1CCCCC1)CC31CCN(C(=O)c2ccncc2)CC1 | 42* | . | 3 | 1 | .
C[C@H]1CN([C@@H](C)CO)S(=O)(=O)c2ccc(Br)cc2O[C@H]1CN(C)C(=O)Nc1ccccc1F | 5 | -1 | -1 | -1 | -10
CCNC(=O)[C@H]1[C@H](CO)[C@H]2Cn3c(ccc(-c4ccc(OC)cc4)c3=O)[C@@H]1N2CC1CC1 | -2 | -31 | . | 4 | .
C[C@H]1CN([C@@H](C)CO)C(=O)c2cccc(NS(=O)(=O)c3ccccc3)c2O[C@H]1CN(C)Cc1ccc(C(F)(F)F)cc1 | 78* | 7 | 3 | -2 | .
CCOC(=O)c1ccc(S(=O)(=O)NC2CC2)cc1 | -2 | 2 | -10 | 2 | -7
COc1ccc2c3c([nH]c2c1)[C@@H](CO)N(C(=O)CN1CCOCC1)CC31CN(Cc2ccccc2)C1 | 40* | -8 | 7 | 2 | .
[N-]=C=C1C(=S)NC(=O)[C@H]([n+]2ccccc2)[C@H]1c1ccc(Cl)cc1 | 0 | 34* | -7 | 5 | -15
CN1CCN(C(=O)C[C@H]2CC[C@@H]3[C@H](COC[C@H](O)CN3Cc3cccc(F)c3)O2)CC1 | -4 | . | . | . | .
COc1ccc(C)cc1NC(=O)Cc1c(C(=O)O)n(C)c2ccccc12 | -6 | 0 | 0 | 1 | -19
CCCNC(=O)C[C@H]1CC[C@@H]2[C@@H](COc3ccc(NC(=O)NC(C)C)cc3C(=O)N2C)O1 | 2 | -6 | -1 | 7 | .
CN1c2ccc(-c3ccccc3)cc2[C@@H]2[C@@H](CCN2S(=O)(=O)c2ccccc2F)[C@@H]1CO | 68* | 5 | 1 | 13 | .
SMILES | DENV2 CPE rescue | SIRT5 inh | AF4-AF9 inh | S100A4 MyoIIA | CaV13 FRET inh
C[C@H]1CN([C@@H](C)CO)C(=O)c2cccc(NS(=O)(=O)c3cccs3)c2O[C@H]1CN(C)S(=O)(=O)c1cccs1 | -3 | -1 | -12 | -5 | .
Cc1cc2oc3ccc(NCCCN4CCOCC4)cc3c(=O)c2cc1C | 37* | -1 | -4 | -4 | -12
Cc1ccc(S(=O)(=O)Nc2cccc3c2O[C@H](CN(C)Cc2ccc(Cl)c(Cl)c2)[C@@H](C)CN([C@H](C)CO)C3=O)cc1 | 8 | 7 | -13 | -1 | .
COC(=O)[C@@]1(Cc2ccccc2)[C@H]2C(=O)N(Cc3ccccc3)C(=O)[C@H]2[C@H]2CN=C(SCc3ccc(Cl)cc3)N21 | 85* | -1 | -1 | 1 | -5
COc1c(Cl)cc(-c2noc(C)c2C(=O)NCc2ccc3c(c2)OCO3)cc1Cl | 3 | . | 10 | 1 | 71*
C[C@@H]1CCCCO[C@H](CN(C)C(=O)Cc2ccccc2)[C@@H](C)CN([C@H](C)CO)C(=O)c2cc(NS(=O)(=O)c3ccc(F)cc3)ccc2O1 | -3 | . | -2 | 5 | .
O=C(Cc1ccc(F)cc1)Nc1nc(-c2ccc(F)c(F)c2)cs1 | ? | 16* | -2 | -4 | -5
COCCCNC1=C(Cl)C(=O)c2ccccc2C1=O | -18 | 0 | 9 | -3 | -5
CN1c2ccc(-c3ccccc3)cc2[C@@H]2[C@@H](CCN2C(=O)NC2CCCCC2)[C@@H]1CO | -6 | -6 | 23 | -5 | .
C[C@@H]1CCCCO[C@H](CN(C)Cc2ccc(C(F)(F)F)cc2)[C@H](C)CN([C@@H](C)CO)C(=O)c2cc(NC(=O)CCC(F)(F)F)ccc2O1 | -3 | 5 | 5 | -22 | .
COc1ccc(S(=O)(=O)Nc2ccc3c(c2)C(=O)N([C@H](C)CO)C[C@H](C)[C@@H](CN(C)S(=O)(=O)c2cccs2)OCCCC[C@@H](C)O3)cc1 | 2 | 9 | -2 | 27 | .
COc1ccc(NC(=O)Nc2ccc3c(c2)C(=O)N([C@H](C)CO)C[C@H](C)[C@H](CN(C)Cc2ccc(C(F)(F)F)cc2)OCCCC[C@H](C)O3)cc1 | -4 | 2 | -5 | 157* | .
CC(=O)c1ccc(NC(=O)CNC2CCCCC2)cc1 | 11 | -8 | 4 | -5 | -2
CCN1[C@@H]2c3ccc(-c4cccc(F)c4)c(=O)n3C[C@@H]2[C@@H](CO)[C@@H]1C(=O)N[C@H](C)c1ccccc1 | 3 | 27* | 1 | 1 | .
COc1ccc(-c2cc(NC(C)=O)c3ncc(-c4cccc(C(C)=O)c4)n3c2)cc1OC | 49* | 1 | -1 | -4 | -4
CC(C)NC(=O)N(C)C[C@@H]1Oc2ccc(NS(=O)(=O)c3cccs3)cc2CC(=O)N([C@@H](C)CO)C[C@@H]1C | 22* | -1 | -4 | -4 | .

Compound activity deposited in PubChem BioAssay by Broad Institute.
